This is an account of results in ChEMBL document CHEMBL1914364, “3-bromohomofascaplysin A, a fascaplysin analogue from a Fijian Didemnum sp. ascidian” (Bioorg Med Chem, 2011).

SMILES strings stand for the structures.

Series [1] concerns Plasmodium falciparum. Description: Antimalarial activity against chloroquine- and mefloquine-resistant Plasmodium falciparum W2-Mef infected in human O-positive erythrocytes assessed as inhibition of schizonts growth after 48 hrs. Type of series: functional, organism-based. An outline of the steps: (§1)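 Asynchronous W2-Mef cultures kept at 5% hematocrit in RPMI-1640-based malaria medium. Drugs were diluted in ½ log10 steps from 10 μM to 0.33 nM and grown in triplicate for 48 hr. Cells were stained 40 min with Hoechst 33342, thiazole orange, DiIC1-5 and propidium iodide, then read by flow cytometry; DNA/RNA levels assign ring, trophozoite and schizont stages. IC50 is taken from mean parasite counts relative to drug-free control wells.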

In series [2] the test system is Plasmodium falciparum. Description: Antimalarial activity against chloroquine- and mefloquine-resistant Plasmodium falciparum W2-Mef infected in human O-positive erythrocytes after 48 hrs. The series is classed as functional, organism-based. An outline of the steps: as §1
Series [3] deals with Plasmodium falciparum. Description: Antimalarial activity against chloroquine- and mefloquine-resistant Plasmodium falciparum W2-Mef infected in human O-positive erythrocytes assessed as inhibition of ring-stage parasite growth after 48 hrs. Type of series: functional, organism-based. Summed up: as §1
The test system of series [4] is Plasmodium falciparum. Description: Antimalarial activity against chloroquine- and mefloquine-resistant Plasmodium falciparum W2-Mef infected in human O-positive erythrocytes assessed as inhibition of trophozoites growth after 48 hrs. Type of series: functional, organism-based. Summed up: as §1
The next series relates to L6. In words: Cytotoxicity against rat L6 cells. The series is classed as cell-based.
The subject of series [5] is Plasmodium falciparum. Description: Antimalarial activity against chloroquine- and pyrimethamine-resistant Plasmodium falciparum K1. Type of series: functional, organism-based.
Series [6] can be described thus: Ratio of MIC for rat L6 cells to MIC for Plasmodium falciparum.
Series [7] deals with Plasmodium falciparum. In words: Ratio of IC50 for chloroquine- and mefloquine-resistant Plasmodium falciparum W2-Mef trophozoites to IC50 for chloroquine- and mefloquine-resistant Plasmodium falciparum W2-Mef ring-stage parasite. Type of series: functional.
The test system of series [8] is Plasmodium falciparum. In words: Ratio of IC50 for chloroquine- and mefloquine-resistant Plasmodium falciparum W2-Mef schizonts to IC50 for chloroquine- and mefloquine-resistant Plasmodium falciparum W2-Mef ring-stage parasite. The series is classed as functional.

What is called IC50 is the concentration that inhibits the measured activity by half. Take `CC(=O)C[C@]1(O)c2ccc(Br)cc2-[n+]2ccc3c([nH]c4ccccc43)c21`: the IC50 stood at 765 nM in the series with Plasmodium falciparum [1], 805 nM with Plasmodium falciparum [2], 574 nM with Plasmodium falciparum [3] and 1190 nM with Plasmodium falciparum [4].

On to `C[C@@H]1CC[C@H]2[C@@H](C)C(=O)O[C@@H]3O[C@@]4(C)CC[C@@H]1[C@]32OO4` [ARTEMISININ], for which the IC50 came to 5.91 nM in the series on Plasmodium falciparum [1], 6.25 nM in the series on Plasmodium falciparum [2], 5.92 nM with Plasmodium falciparum [3] and 6.46 nM in the series on Plasmodium falciparum [4].

Regarding `O=C1c2ccccc2-[n+]2ccc3c([nH]c4ccccc43)c21.[Cl-]` [FASCAPLYSIN CHLORIDE], the Activity with L6 turned out to be 2.5 µg/mL. Moreover, the IC50 came to 160 nM in the series with Plasmodium falciparum [5]; 65.2 nM with Plasmodium falciparum [1]; 48.2 nM in the series with Plasmodium falciparum [2]; 7.82 nM with Plasmodium falciparum [3]; 401 nM in the series with Plasmodium falciparum [4]. For the same molecule, the Ratio in [6] is 50.

As to `CC(=O)C[C@]1(O)c2ccccc2-[n+]2ccc3c([nH]c4ccccc43)c21.[Cl-]` [HOMOFASCAPLYSINE A], the figures for the “Ratio IC50” value with Plasmodium falciparum [7] and in the series on Plasmodium falciparum [8] were 450 and 170, respectively. In addition, in the series on L6, the Activity was determined as 1.1 µg/mL. Further, the concentration for half-maximal inhibition (IC50) turned out to be 38 nM in the series with Plasmodium falciparum [5]; 94 nM in the series on Plasmodium falciparum [1]; 105 nM in the series with Plasmodium falciparum [2]; 0.55 nM in the series on Plasmodium falciparum [3]; 252 nM in the series on Plasmodium falciparum [4]. Moreover, the Ratio in [6] is 50.
